Values after ≈ are worked out from the molar mass of the structure shown. Active and inactive are the calls of the source. The calls are words filed in the database; no cut-off is given here.
Columns and labels:
[1] = target: T1, Multidrug efflux pump subunit AcrB (Escherichia coli (strain K12)) (UniProt P31224); assay: Inhibition of AcrB in multidrug-resistant Escherichia coli BW25113 assessed as potentiation of tetraphenylphosphonium-induced antibacterial activity by measuring tetraphenylphosphonium MIC at 8 ug/ml by checkerboard titration method (reference value: 1024 ug/ml); conditions: dose 8.0 µg/ml
T1 sequence (whole entry): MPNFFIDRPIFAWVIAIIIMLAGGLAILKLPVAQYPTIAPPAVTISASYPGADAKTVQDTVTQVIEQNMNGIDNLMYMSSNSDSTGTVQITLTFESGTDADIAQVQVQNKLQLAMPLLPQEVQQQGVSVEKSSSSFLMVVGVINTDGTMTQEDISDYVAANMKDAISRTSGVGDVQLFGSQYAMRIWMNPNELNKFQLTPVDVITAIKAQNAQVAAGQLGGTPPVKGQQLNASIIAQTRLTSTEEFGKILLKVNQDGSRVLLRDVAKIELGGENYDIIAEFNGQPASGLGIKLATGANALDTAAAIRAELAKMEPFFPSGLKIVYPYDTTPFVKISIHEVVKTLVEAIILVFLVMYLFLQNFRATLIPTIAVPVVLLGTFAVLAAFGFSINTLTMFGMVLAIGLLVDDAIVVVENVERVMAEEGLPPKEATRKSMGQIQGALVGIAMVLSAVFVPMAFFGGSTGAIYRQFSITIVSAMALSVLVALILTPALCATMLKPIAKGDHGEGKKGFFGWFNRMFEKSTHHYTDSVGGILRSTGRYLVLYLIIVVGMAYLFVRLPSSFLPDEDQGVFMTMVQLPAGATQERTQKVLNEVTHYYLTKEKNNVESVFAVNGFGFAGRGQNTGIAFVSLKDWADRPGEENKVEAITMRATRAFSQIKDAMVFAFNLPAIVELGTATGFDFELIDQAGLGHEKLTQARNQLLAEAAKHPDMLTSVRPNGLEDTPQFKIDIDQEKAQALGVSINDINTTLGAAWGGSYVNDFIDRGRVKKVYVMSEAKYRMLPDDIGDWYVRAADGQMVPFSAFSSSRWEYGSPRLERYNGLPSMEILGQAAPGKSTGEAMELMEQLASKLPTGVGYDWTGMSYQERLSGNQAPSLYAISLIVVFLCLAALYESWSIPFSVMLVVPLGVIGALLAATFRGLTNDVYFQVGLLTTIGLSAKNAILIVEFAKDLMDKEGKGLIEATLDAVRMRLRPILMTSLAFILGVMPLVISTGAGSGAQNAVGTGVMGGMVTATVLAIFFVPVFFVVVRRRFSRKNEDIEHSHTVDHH

[2] = target: T1, Multidrug efflux pump subunit AcrB (Escherichia coli (strain K12)); conditions: Escherichia coli BW25113; dose 64.0 µg/ml
[3] = target: T1, Multidrug efflux pump subunit AcrB (Escherichia coli (strain K12)); assay: Inhibition of AcrB in multidrug-resistant Escherichia coli BW25113 assessed as potentiation of chloramphenicol-induced antibacterial activity by measuring chloramphenicol MIC at 32 ug/ml by checkerboard titration method (reference value: 8 ug/ml); conditions: dose 32.0 µg/ml
[4] = target: T1, Multidrug efflux pump subunit AcrB (Escherichia coli (strain K12)); assay: Inhibition of AcrB in multidrug-resistant Escherichia coli BW25113 assessed as potentiation of erythromycin-induced antibacterial activity by measuring erythromycin MIC at 32 ug/ml by checkerboard titration method (reference value: 64 ug/ml); conditions: dose 32.0 µg/ml
[5] = target: T1, Multidrug efflux pump subunit AcrB (Escherichia coli (strain K12)); conditions: Escherichia coli BW25113; dose 32.0 µg/ml
Cell membrane [6] = assay: Induction of inner membrane permeabilization in wild type Escherichia coli BW25113 assessed as perturbation of proton motive force at 32 ug/ml measured after 10 mins in presence of CCCP and glucose by Di0C2(3) probe based fluorescence assay; conditions: escherichia coli bw25113, 10 min, dose 32 µg/ml
Procedure, shortened: (§1)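 Cell suspensions were left untreated or exposed to 8-128 µg/mL compound for 10 min. DiOC₂(3) was then added and fluorescence followed to a plateau. Cells were re-energized with 0.5% glucose, and the rise in fluorescence was read as membrane-potential build-up. CCCP was added last to dissipate the potential.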

Cell membrane [7] = assay: Induction of inner membrane permeabilization in wild type Escherichia coli BW25113 assessed as perturbation of proton motive force at 64 ug/ml measured after 10 mins in presence of CCCP and glucose by Di0C2(3) probe based fluorescence assay; conditions: escherichia coli bw25113, 10 min, dose 64 µg/ml; procedure, shortened: as §1
[8] = target: T1, Multidrug efflux pump subunit AcrB (Escherichia coli (strain K12)); assay: Inhibition of AcrB in Escherichia coli BW25113 assessed as reduction in glucose-induced nile red efflux at 100 uM preincubated for 15 mins followed by nile red addition and incubated for 3 hrs in shaker in presence of CCCP by fluorimetric analysis; conditions: time 3.25 hrs
Procedure, shortened: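 Wild-type and AcrB-deleted cells were preloaded with Nile Red, with or without compound. Fluorescence was recorded, and efflux was triggered at 100 s with 0.2% glucose. Traces were compared with the deletion-strain level. Triplicate experiments used different cell batches.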

[9] = target: T1, Multidrug efflux pump subunit AcrB (Escherichia coli (strain K12)); assay: Inhibition of AcrB in multidrug-resistant Escherichia coli BW25113 assessed as potentiation of erythromycin-induced antibacterial activity by measuring erythromycin MIC at 16 ug/ml by checkerboard titration method (reference value: 64 ug/ml); conditions: dose 16.0 µg/ml
[10] = target: T1, Multidrug efflux pump subunit AcrB (Escherichia coli (strain K12)); assay: Inhibition of AcrB in multidrug-resistant Escherichia coli BW25113 assessed as potentiation of levofloxacin-induced antibacterial activity by measuring levofloxacin MIC at 32 ug/ml by checkerboard titration method (reference value: 0.06 ug/ml); conditions: dose 32.0 µg/ml
[11] = target: T1, Multidrug efflux pump subunit AcrB (Escherichia coli (strain K12)); conditions: Escherichia coli BW25113; dose 16.0 µg/ml
[12] = target: T1, Multidrug efflux pump subunit AcrB (Escherichia coli (strain K12)); assay: Inhibition of AcrB in multidrug-resistant Escherichia coli BW25113 assessed as potentiation of levofloxacin-induced antibacterial activity by measuring levofloxacin MIC at 64 ug/ml by checkerboard titration method (reference value: 0.06 ug/ml); conditions: dose 64.0 µg/ml
[13] = target: T1, Multidrug efflux pump subunit AcrB (Escherichia coli (strain K12)); conditions: Escherichia coli BW25113; dose 128.0 µg/ml
Cell membrane [14] = assay: Induction of inner membrane permeabilization in wild type Escherichia coli BW25113 assessed as perturbation of proton motive force at 128 ug/ml measured after 10 mins in presence of CCCP and glucose by Di0C2(3) probe based fluorescence assay; conditions: escherichia coli bw25113, 10 min, dose 128 µg/ml; procedure, shortened: as §1
Cell membrane [15] = assay: Induction of outer membrane permeabilization in wild type Escherichia coli BW25113 assessed as increase in nitrocefin hydrolysis at 64 ug/ml in presence of CCCP by spectroscopic analysis; conditions: dose 64 µg/ml
Procedure, shortened: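 Intact E. coli were treated with 10 μM CCCP to block nitrocefin efflux, then given compound, nothing, or polymyxin B as permeabilizer control. Nitrocefin was added, and hydrolysis by periplasmic β-lactamase was followed as the rise in absorbance at 490 nm. Duplicate experiments were run on different days.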

| SMILES | MIC [1] | MIC [2] | MIC [3] | MIC [4] | MIC [5] | Activity (Cell membrane [6]) | Activity (Cell membrane [7]) | inhibition [8] | MIC [9] | MIC [10] | MIC [11] | MIC [12] | MIC [13] | Activity (Cell membrane [14]) | Activity (Cell membrane [15]) |
| --- | --- | --- | --- | --- | --- | --- | --- | --- | --- | --- | --- | --- | --- | --- | --- |
| CC1(C)CCc2c(C(=O)O)cc3c(OCc4ccccc4)cccc3c2O1 | 1020 mg/L | 16 mg/L (≈ 44.1 µM) | 8 mg/L | 64 mg/L | 16 mg/L (≈ 44.1 µM) | Active | Not Active | Active | 64 mg/L | 0.06 mg/L | 16 mg/L (≈ 44.1 µM) | 0.01 mg/L | 16 mg/L (≈ 44.1 µM) |  |  |
| CC1(C)CCc2c(Cn3cnnn3)cc3c(OCc4ccccc4)cccc3c2O1 | 1020 mg/L | 16 mg/L (≈ 40 µM) | 8 mg/L | 64 mg/L | 16 mg/L (≈ 40 µM) |  |  | Active | 64 mg/L | 0.06 mg/L | 16 mg/L (≈ 40 µM) | 0.06 mg/L | 16 mg/L (≈ 40 µM) | Not Active | Not Active |
| Cc1ccccc1COc1cccc2c3c(c(-c4nnco4)cc12)CCC(C)(C)O3 | 512 mg/L | 16 mg/L (≈ 40 µM) | 8 mg/L | 32 mg/L | 16 mg/L (≈ 40 µM) | Not Active |  | Active | 64 mg/L | 0.06 mg/L | 16 mg/L (≈ 40 µM) | 0.06 mg/L | 16 mg/L (≈ 40 µM) |  |  |
| CNC(=O)c1ccc(COc2cccc3c4c(c(Cn5cnnn5)cc23)CCC(C)(C)O4)cc1 | 1020 mg/L | 16 mg/L (≈ 35 µM) | 8 mg/L | 64 mg/L | 16 mg/L (≈ 35 µM) |  |  |  | 64 mg/L | 0.06 mg/L | 16 mg/L (≈ 35 µM) | 0.06 mg/L | 16 mg/L (≈ 35 µM) | Not Active | Not Active |
| CC1(C)CCc2c(C(=O)N3CCOCC3)cc3c(OCc4ccccc4)cccc3c2O1 | 512 mg/L | 16 mg/L (≈ 37.1 µM) | 4 mg/L | 64 mg/L | 16 mg/L (≈ 37.1 µM) |  | Not Active | Active | 64 mg/L | 0.03 mg/L | 16 mg/L (≈ 37.1 µM) | 0.03 mg/L | 16 mg/L (≈ 37.1 µM) |  |  |
| Cc1ccc(COc2cccc3c4c(c(-c5nnco5)cc23)CCC(C)(C)O4)cc1 | 512 mg/L | 16 mg/L (≈ 40 µM) | 8 mg/L | 32 mg/L | 16 mg/L (≈ 40 µM) | Not Active |  | Active | 32 mg/L | 0.03 mg/L | 16 mg/L (≈ 40 µM) | 0.03 mg/L | 16 mg/L (≈ 40 µM) | Not Active |  |
| CC1(C)CCc2c(-c3nnco3)cc3c(OCc4ccc(C#N)cc4)cccc3c2O1 | 1020 mg/L | 16 mg/L (≈ 38.9 µM) | 4 mg/L | 64 mg/L | 16 mg/L (≈ 38.9 µM) |  | Not Active |  | 64 mg/L | 0.06 mg/L | 16 mg/L (≈ 38.9 µM) | 0.06 mg/L | 16 mg/L (≈ 38.9 µM) | Not Active |  |
| CC1(C)CCc2c(C(=O)N3CCOCC3)cc3c(OCc4ccc(C(F)(F)F)cc4)cccc3c2O1 | 512 mg/L | 16 mg/L (≈ 32 µM) | 8 mg/L | 64 mg/L | 16 mg/L (≈ 32 µM) |  | Not Active |  | 64 mg/L | 0.06 mg/L | 16 mg/L (≈ 32 µM) | 0.06 mg/L | 16 mg/L (≈ 32 µM) |  |  |
| CC1(C)CCc2c(-c3nnco3)cc3c(OCc4ccccc4)cccc3c2O1 | 512 mg/L | 16 mg/L (≈ 41.4 µM) | 4 mg/L | 32 mg/L | 16 mg/L (≈ 41.4 µM) | Not Active |  | Active | 64 mg/L | 0.06 mg/L | 16 mg/L (≈ 41.4 µM) | 0.06 mg/L | 16 mg/L (≈ 41.4 µM) |  |  |
| COc1cccc(COc2cccc3c4c(c(C(=O)O)cc23)CCC(C)(C)O4)c1 | 1020 mg/L | 16 mg/L (≈ 40.8 µM) | 8 mg/L | 32 mg/L | 16 mg/L (≈ 40.8 µM) | Not Active |  | Active | 64 mg/L | 0.06 mg/L | 16 mg/L (≈ 40.8 µM) | 0.06 mg/L | 16 mg/L (≈ 40.8 µM) | Not Active |  |
